ChEMBL document CHEMBL1799916, “Novel 3,5-bis(bromohydroxybenzylidene)piperidin-4-ones as coactivator-associated arginine methyltransferase 1 inhibitors: enzyme selectivity and cellular activity” (J Med Chem, 2011)
Calls of active or inactive are those of the source. The calls are words filed in the database; no cut-off is given here.

Key:
[1] = biological target: Protein arginine N-methyltransferase 1 (Homo sapiens, UniProt Q99873); assay: Inhibition of PRMT1-mediated methylation of NPL3 after 90 mins by scintillation counting in presence of S-adenosyl-l-[methyl-3H]methionine
Chain of Protein arginine N-methyltransferase 1 (Q99873 whole entry): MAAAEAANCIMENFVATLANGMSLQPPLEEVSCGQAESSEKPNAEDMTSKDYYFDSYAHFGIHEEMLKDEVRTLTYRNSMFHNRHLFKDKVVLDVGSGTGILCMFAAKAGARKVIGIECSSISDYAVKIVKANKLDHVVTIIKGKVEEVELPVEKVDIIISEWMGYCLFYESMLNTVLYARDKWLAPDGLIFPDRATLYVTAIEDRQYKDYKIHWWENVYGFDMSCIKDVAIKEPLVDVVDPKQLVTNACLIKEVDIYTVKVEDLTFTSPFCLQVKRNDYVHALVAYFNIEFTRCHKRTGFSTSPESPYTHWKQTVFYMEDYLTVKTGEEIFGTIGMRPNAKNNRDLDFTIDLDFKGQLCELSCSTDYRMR

[2] = biological target: T1, Histone-lysine N-methyltransferase SETD7 (Homo sapiens, UniProt Q8WTS6); assay: Inhibition of SET7-mediated methylation of histone H3 after 90 mins by scintillation counting in presence of S-adenosyl-l-[methyl-3H]methionine
T1 sequence (Q8WTS6 whole entry): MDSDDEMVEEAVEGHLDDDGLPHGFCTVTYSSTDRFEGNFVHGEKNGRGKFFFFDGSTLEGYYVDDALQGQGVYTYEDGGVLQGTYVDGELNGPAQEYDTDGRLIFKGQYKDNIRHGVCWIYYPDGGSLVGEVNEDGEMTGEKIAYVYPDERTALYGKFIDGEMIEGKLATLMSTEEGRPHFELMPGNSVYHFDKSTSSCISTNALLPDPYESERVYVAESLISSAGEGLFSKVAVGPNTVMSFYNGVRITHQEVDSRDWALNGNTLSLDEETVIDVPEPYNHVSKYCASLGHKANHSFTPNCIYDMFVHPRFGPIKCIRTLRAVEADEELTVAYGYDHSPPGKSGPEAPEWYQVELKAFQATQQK

[3] = biological target: T2, Histone-arginine methyltransferase CARM1 (Homo sapiens) (UniProt Q86X55); assay: Inhibition of CARM1-mediated methylation of CA150 at 100 uM after 90 mins by scintillation counting in presence of S-adenosyl-l-[methyl-3H]methionine
T2 sequence (whole entry): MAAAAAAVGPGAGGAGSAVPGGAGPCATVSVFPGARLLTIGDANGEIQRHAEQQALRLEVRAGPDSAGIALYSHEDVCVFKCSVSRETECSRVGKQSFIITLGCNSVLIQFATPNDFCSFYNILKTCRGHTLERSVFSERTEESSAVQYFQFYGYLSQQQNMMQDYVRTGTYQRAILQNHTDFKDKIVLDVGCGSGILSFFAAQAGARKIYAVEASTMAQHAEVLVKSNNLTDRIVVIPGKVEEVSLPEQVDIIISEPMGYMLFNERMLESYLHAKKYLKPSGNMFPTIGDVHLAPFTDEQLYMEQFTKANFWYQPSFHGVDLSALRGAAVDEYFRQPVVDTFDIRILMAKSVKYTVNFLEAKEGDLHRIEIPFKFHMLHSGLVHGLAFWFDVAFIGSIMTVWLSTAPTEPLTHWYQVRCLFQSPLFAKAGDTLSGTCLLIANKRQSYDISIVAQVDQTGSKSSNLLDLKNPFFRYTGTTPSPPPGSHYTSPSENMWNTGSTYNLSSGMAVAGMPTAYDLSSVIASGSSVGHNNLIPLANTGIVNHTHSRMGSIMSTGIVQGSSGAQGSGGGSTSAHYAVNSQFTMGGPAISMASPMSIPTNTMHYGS
Method in brief: (§1)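 Compound at 100 μM with 0.1–0.2 μM recombinant enzyme and 0.5–1.5 μM substrate in PBS pH 7.4 containing [³H]AdoMet. Incubated 30 °C for 90 min, then SDS-PAGE, PVDF transfer and overnight film fluorography. Ponceau-stained substrate bands cut out and dpm counted by liquid scintillation.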

[4] = biological target: Protein arginine N-methyltransferase 3 (Homo sapiens) (UniProt O60678); assay: Inhibition of PRMT3-mediated methylation of NPL3 at 100 uM after 90 mins by scintillation counting in presence of S-adenosyl-l-[methyl-3H]methionine; method in brief: as §1
Chain of Protein arginine N-methyltransferase 3 (Homo sapiens) (O60678 2-531 limits assumed): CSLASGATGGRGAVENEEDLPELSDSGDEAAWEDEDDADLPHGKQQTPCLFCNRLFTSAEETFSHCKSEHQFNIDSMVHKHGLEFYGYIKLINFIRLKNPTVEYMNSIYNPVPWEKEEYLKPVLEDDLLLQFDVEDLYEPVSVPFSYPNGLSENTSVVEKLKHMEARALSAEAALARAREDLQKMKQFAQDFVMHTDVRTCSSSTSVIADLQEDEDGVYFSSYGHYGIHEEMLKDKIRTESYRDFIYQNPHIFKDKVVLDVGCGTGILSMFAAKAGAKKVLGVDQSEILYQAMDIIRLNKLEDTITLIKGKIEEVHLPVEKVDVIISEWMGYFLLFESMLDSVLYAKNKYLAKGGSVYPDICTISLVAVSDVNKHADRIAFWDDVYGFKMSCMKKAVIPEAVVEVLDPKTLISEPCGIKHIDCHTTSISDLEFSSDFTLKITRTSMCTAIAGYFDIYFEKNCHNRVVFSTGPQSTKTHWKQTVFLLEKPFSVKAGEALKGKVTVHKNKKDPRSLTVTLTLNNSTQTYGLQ

[5] = biological target: Protein arginine N-methyltransferase 3 (Homo sapiens) (UniProt O60678); assay: Inhibition of PRMT3-mediated methylation of ribosome protein rpS223 at 100 uM after 90 mins by scintillation counting in presence of S-adenosyl-l-[methyl-3H]methionine; method in brief: as §1
[6] = biological target: Protein arginine N-methyltransferase 5 (Homo sapiens) (UniProt O14744); assay: Inhibition of PRMT5-mediated methylation of histone H4 at 100 uM after 90 mins by scintillation counting in presence of S-adenosyl-l-[methyl-3H]methionine; method in brief: as §1
Chain of Protein arginine N-methyltransferase 5 (Homo sapiens) (O14744 whole entry): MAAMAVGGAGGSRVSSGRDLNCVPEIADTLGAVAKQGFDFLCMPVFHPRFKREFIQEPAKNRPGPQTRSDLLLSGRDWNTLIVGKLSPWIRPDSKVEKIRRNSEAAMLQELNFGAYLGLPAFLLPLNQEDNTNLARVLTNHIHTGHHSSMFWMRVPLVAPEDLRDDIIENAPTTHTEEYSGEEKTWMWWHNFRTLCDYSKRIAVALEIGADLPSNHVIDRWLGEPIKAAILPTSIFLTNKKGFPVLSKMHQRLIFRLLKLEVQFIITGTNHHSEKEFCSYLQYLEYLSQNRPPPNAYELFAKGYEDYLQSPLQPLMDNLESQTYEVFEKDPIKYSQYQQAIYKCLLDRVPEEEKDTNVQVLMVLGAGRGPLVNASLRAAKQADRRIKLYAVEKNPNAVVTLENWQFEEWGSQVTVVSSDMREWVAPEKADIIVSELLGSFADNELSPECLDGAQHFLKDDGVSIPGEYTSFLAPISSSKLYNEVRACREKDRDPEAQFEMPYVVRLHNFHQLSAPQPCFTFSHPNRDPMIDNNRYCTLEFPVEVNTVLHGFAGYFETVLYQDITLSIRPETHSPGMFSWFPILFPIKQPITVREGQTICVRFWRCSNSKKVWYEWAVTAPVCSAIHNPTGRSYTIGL

[7] = biological target: T3, Histone-lysine N-methyltransferase SETD7 (Homo sapiens) (UniProt Q8WTS6); assay: Inhibition of SET7-mediated methylation of histone H3 at 100 uM after 90 mins by scintillation counting in presence of S-adenosyl-l-[methyl-3H]methionine; method in brief: as §1
T3 sequence (whole entry): T1 sequence (Q8WTS6 whole entry)

[8] = biological target: T2, Histone-arginine methyltransferase CARM1 (Homo sapiens); assay: Inhibition of CARM1-mediated prostate specific antigen promoter activity in human LNCAP cells after 48 hrs by luciferase reporter gene assay; format: cell-based
Method in brief: (§2)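 LNCaP grown in phenol-red-free RPMI1640 with 10% charcoal-stripped FCS, lipofected with 300 ng PSA(ARE)-LUC and 2 ng CMV-Renilla internal control. After 12 h, 20 nM DHT added to induce PSA-firefly, together with increasing compound concentrations. Cells harvested 42–44 h later; 5/6 used for dual luciferase read-out (firefly relative to Renilla). Mean ± SD from triplicate assays.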

[9] = biological target: T2, Histone-arginine methyltransferase CARM1 (Homo sapiens); assay: Inhibition of CARM1 expressed in tetracycline-induced human HEK293 cells coexpressing flag-tagged PABP1 assessed as inhibition of PABP1 methylation at 1 to 5 uM by SDS-PAGE analysis; format: cell-based
Method in brief: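 HEK293 line carrying tetracycline-controlled TetR with inducible Flag-tagged PABP1. Tetracycline added in the presence of compound to induce Flag-PABP1, which is resolved from endogenous PABP1 by its slower SDS-PAGE migration. Methylation detected with a methyl-specific PABP1 antibody.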

LNCaP [10] = assay: Cytotoxicity against human LNCAP cells assessed as ATP level at 8 to 10 uM after 44 hrs by CellTiter-Glo luminescent assay; format: cell-based
Method in brief: (§3)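 LNCaP in phenol-red-free RPMI1640 with 10% charcoal-stripped FCS, seeded ~20 h before transfection with PSA(ARE)-LUC plus CMV-Renilla. 12 h after transfection, treated with 20 nM DHT and compound. Harvested after 42–44 h; 1/6 of the cells assayed for ATP by CellTiter-Glo luminescence.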

[11] = biological target: T2, Histone-arginine methyltransferase CARM1 (Homo sapiens); assay: Inhibition of CARM1-mediated prostate specific antigen promoter activity in human LNCAP cells at 30 uM after 48 hrs by luciferase reporter gene assay; format: cell-based; method in brief: as §2
LNCaP [12] = assay: Cytotoxicity against human LNCAP cells assessed as ATP level at 30 uM after 44 hrs by CellTiter-Glo luminescent assay; format: cell-based; method in brief: as §3

Q: With `O=C1/C(=C/c2ccc(O)c(Br)c2)CN(Cc2cccc(Cl)c2)C/C1=C\c1ccc(O)c(Br)c1` as the molecule, how does the IC50 [1] read?
A: > 667 µM

Q: What about the IC50 [2] of the same molecule?
A: 174 µM

Q: And the inhibition [3]?
A: Active

Q: What about the inhibition [4] of the same molecule?
A: Active

Q: And the inhibition [5]?
A: Active

Q: What about the inhibition [6] of the same molecule?
A: Active

Q: What about the inhibition [7] of the same molecule?
A: inactive

Q: And the inhibition [8]?
A: Dose-dependent effect

Q: Which IC50 [1] does the source give for `O=C1/C(=C/c2ccc(O)c(Br)c2)CN(Cc2ccccc2)C/C1=C\c1ccc(O)c(Br)c1` here?
A: > 667 µM

Q: What about the IC50 [2] of the same molecule?
A: > 667 µM

Q: And the inhibition [3]?
A: Active

Q: And the inhibition [4]?
A: Active

Q: What about the inhibition [5] of the same molecule?
A: Active

Q: And the inhibition [7]?
A: inactive

Q: And the inhibition [9]?
A: Active

Q: What about the inhibition [8] of the same molecule?
A: Dose-dependent effect

Q: And the Activity (LNCaP [10])?
A: Non-toxic

Q: `O=C1/C(=C/c2ccc(O)c(Br)c2)CN(CC(=O)c2ccccc2)C/C1=C\c1ccc(O)c(Br)c1` was tested. Which IC50 [1] did it give?
A: > 667 µM

Q: What about the IC50 [2] of the same molecule?
A: 149 µM

Q: What about the inhibition [3] of the same molecule?
A: Active

Q: What about the inhibition [6] of the same molecule?
A: Active

Q: And the inhibition [7]?
A: inactive

Q: And the inhibition [11]?
A: Active

Q: And the Activity (LNCaP [12])?
A: Non-toxic
